Data as given in ChEMBL document CHEMBL1132564, “Antitumor benzothiazoles. 7. Synthesis of 2-(4-acylaminophenyl)benzothiazoles and investigations into the role of acetylation in the antitumor activities of the parent amines” (J Med Chem, 1999).

Key:
MDA-MB-468 = experiment: In vitro antitumor activity against MDA-468 carcinoma cell line.; assay type: functional, cell-based; settings: Homo sapiens
Outline: (§1)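 MTT assay, 7-day format: 250–300 cells/well, adhered 24 h drug-free, then compound 1 pM–100 μM (n = 8), final DMSO <0.25%; RPMI 1640/10% FCS, 37 °C, 5% CO2. MTT added after exposure, 4 h, formazan dissolved in DMSO–glycine (4:1), absorbance 550 nm.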

MCF7 = experiment: In vitro antitumor activity against MCF-7 carcinoma cell line.; assay type: functional, cell-based; settings: Homo sapiens; outline: as §1
NCI [1] = experiment: In vitro antitumor activity against carcinoma cell lines by 2-day assay; assay type: functional, Homo sapiens
Outline: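 NCI panel sulforhodamine B assay: line-specific seeding, 24 h drug-free, then five 10-fold dilutions (top 10^-4 M) for 2 days; growth inhibition from protein-stain optical density change; mean log GI50 across panel.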

NCI [2] = experiment: In vitro antitumor activity against carcinoma cell lines by 6-day assay; assay type: functional, Homo sapiens
Outline: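 NCI 60-cell-line panel, sulforhodamine B protein stain. Seeding density set per line's growth; 24 h drug-free incubation, then test agent at five 10-fold dilutions up to 10^-4 M for 6 days of exposure. Growth inhibition derived from change in protein-stain optical density; log GI50 reported.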

Homo sapiens = experiment: In vitro concentration to reduce colony formation of human tumor xenografts to 30% of the control; assay type: functional
Outline: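 Clonogenic colony-formation assay using cells from 22 human tumor xenografts, tested at 0.1, 1.0 and 10 μg/mL; colony inhibition expressed as T/C, with T/C < 30% scored active; IC70 concentration reported.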

Row | Structure (SMILES) | IC50 (MDA-MB-468) [µM] | IC50 (MCF7) [µM] | Mean log GI50 (NCI [1]) [M] | Mean log GI50 (NCI [2]) [M] | Mean IC70 (Homo sapiens) [µg/mL]
1 | c1ccc2sc(-c3ccc4[nH]ncc4c3)nc2c1 | > 10 | > 10 |  |  | 
2 | CC(=O)N(C(C)=O)c1ccc(-c2nc3ccccc3s2)cc1C | > 10 | > 10 |  |  | 
3 | Nc1ccc(-c2nc3ccccc3s2)cc1I | < 0.001 | < 0.001 | -4.75 | -5.12 | 6.1
4 | O=C(CCl)Nc1ccc(-c2nc3ccccc3s2)cc1I | > 0.01 | > 0.01 |  |  | 
5 | CC(=O)N(C(C)=O)c1ccc(-c2nc3ccccc3s2)cc1 | > 0.1 | > 0.1 |  |  | 
6 | O=C(CCl)Nc1ccc(-c2nc3ccccc3o2)cc1 | > 1 | > 1 |  |  | 
7 | CC(=O)Nc1ccc(-c2nc3ccccc3[nH]2)cc1 | > 10 | > 10 |  |  | 

Continued, in another order:

Row | IC50 (MDA-MB-468) [µM] | IC50 (MCF7) [µM] | Structure (SMILES) | Mean log GI50 (NCI [1]) [M] | Mean log GI50 (NCI [2]) [M] | Mean IC70 (Homo sapiens) [µg/mL]
8 | > 0.1 | > 0.1 | CC(=O)Nc1ccc(-c2nc3ccccc3s2)cc1 | -4.4 |  | 
9 | > 10 | > 10 | CC(=O)Nc1ccc(-c2nc3ccccc3s2)cc1C | -4.36 |  | 
10 | > 0.1 | > 0.1 | C/C(S)=N/c1ccc(-c2nc3ccccc3s2)cc1 |  |  | 
11 | > 0.1 | > 0.01 | CC(=O)Nc1ccc(-c2nc3ccccc3s2)cc1Br | -4.52 |  | 
12 | > 1 | > 1 | O=C(Nc1ccc(-c2nc3ccccc3s2)cc1)c1ccccc1 |  |  | 
13 | > 0.01 | > 0.01 | Nc1ccc(-c2nc3ccccc3s2)cc1 | -4.76 |  | 10
